Here are results for one molecule from ChEMBL document CHEMBL5705905, “Pharmacological targeting of kinases MST1 and MST2 augments tissue repair and regeneration” (Sci Transl Med, 2016).

As a reminder, the IC50 is the concentration at which inhibition is half-maximal. By Kd is commonly meant the equilibrium constant for the complex coming apart.

The source made the active and inactive calls. The calls are words filed in the database; no cut-off is given here.

In assay [1] the target is T1, Serine/threonine-protein kinase 3 (Homo sapiens, UniProt Q13188).
T1 sequence (Q13188 whole entry): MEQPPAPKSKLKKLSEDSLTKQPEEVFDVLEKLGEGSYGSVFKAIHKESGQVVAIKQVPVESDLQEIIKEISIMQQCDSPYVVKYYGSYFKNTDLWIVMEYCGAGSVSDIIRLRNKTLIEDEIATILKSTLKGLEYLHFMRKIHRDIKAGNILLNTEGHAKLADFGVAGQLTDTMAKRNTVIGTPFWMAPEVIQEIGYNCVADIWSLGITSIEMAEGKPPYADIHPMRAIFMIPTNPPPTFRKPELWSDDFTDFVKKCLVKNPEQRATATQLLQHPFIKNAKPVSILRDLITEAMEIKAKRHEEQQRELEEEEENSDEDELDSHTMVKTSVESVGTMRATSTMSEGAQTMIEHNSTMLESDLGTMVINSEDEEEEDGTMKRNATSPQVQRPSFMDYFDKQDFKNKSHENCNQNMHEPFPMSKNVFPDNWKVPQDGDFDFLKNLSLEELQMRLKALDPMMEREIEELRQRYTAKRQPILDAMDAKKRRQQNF
The assay can be described thus: Inhibition of recombinant His-tagged full-length MST2 (unknown origin) expressing in Escherichia coli assessed as MOB1a phosphorylation level incubated for 30 min in the presence of 100 uM ATP by immunoblot analysis. In general terms: In western blotting, separated proteins are transferred to a membrane and probed.

Assay [2] concerns the target Atypical kinase COQ8A, mitochondrial (Homo sapiens) (UniProt Q8NI60). Kind of assay: Inhibition of ADCK3 (unknown origin) assessed as remaining activity at 1 uM by Kinome scan method relative to control. A digest of the protocol: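 Active-site-dependent competition-binding (KINOMEscan) panel of 468 kinases, test compound at 1 μM (from a 10 mM DMSO stock). Read-out is ctrl% = (test signal − positive control signal)/(negative control signal − positive control signal) × 100. DMSO is the negative control (100%) and a control compound is the positive control (0%). Lower ctrl% means tighter binding.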

Assay [3] deals with Casein kinase I isoform delta (Homo sapiens) (UniProt P48730). Kind of assay: Inhibition of CSNK1D (unknown origin) assessed as remaining activity at 1 uM by Kinome scan method relative to control. A digest of the protocol:
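Active-site-dependent competition-binding profiling (KINOMEscan) at 1 μM against a 468-kinase panel; compound supplied from a 10 mM DMSO stock. Read-out is ctrl% = (test signal − positive control signal)/(negative control signal − positive control signal) × 100. DMSO is the negative control (100%) and a control compound the positive control (0%). Lower ctrl% means tighter binding.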

Assay [4] has as its target Ephrin type-B receptor 1 (Homo sapiens) (UniProt P54762). The assay can be described thus: Inhibition of EPHB1 (unknown origin) assessed as remaining activity at 1 uM by Kinome scan method relative to control.
Assay [5] addresses Receptor tyrosine-protein kinase erbB-2 (Homo sapiens) (UniProt P04626). The assay can be described thus: Inhibition of ERBB2 (unknown origin) assessed as remaining activity at 1 uM by Kinome scan method relative to control.
Assay [6] addresses Mitogen-activated protein kinase 6 (Homo sapiens) (UniProt Q16659). The assay can be described thus: Inhibition of ERK3 (unknown origin) assessed as remaining activity at 1 uM by Kinome scan method relative to control.
Assay [7] addresses Tyrosine-protein kinase Fgr (Homo sapiens) (UniProt P09769). The assay can be described thus: Inhibition of FGR (unknown origin) assessed as remaining activity at 1 uM by Kinome scan method relative to control.
Assay [8] deals with Mitogen-activated protein kinase 8 (Homo sapiens) (UniProt P45983). Kind of assay: Inhibition of JNK1 (unknown origin) assessed as remaining activity at 1 uM by Kinome scan method relative to control.
Assay [9] deals with Serine/threonine-protein kinase MRCK alpha (Homo sapiens) (UniProt Q5VT25). Kind of assay: Inhibition of MRCKA (unknown origin) assessed as remaining activity at 1 uM by Kinome scan method relative to control.
The target in assay [10] is Serine/threonine-protein kinase MRCK beta (Homo sapiens) (UniProt Q9Y5S2). The assay can be described thus: Inhibition of MRCKB (unknown origin) assessed as remaining activity at 1 uM by Kinome scan method relative to control.
For assay [11], the target named is Macrophage-stimulating protein receptor (Homo sapiens) (UniProt Q04912). Kind of assay: Inhibition of MST1R (unknown origin) assessed as remaining activity at 1 uM by Kinome scan method relative to control.
Macrophage-stimulating protein receptor (Homo sapiens), sequence (Q04912 25-304 limits assumed): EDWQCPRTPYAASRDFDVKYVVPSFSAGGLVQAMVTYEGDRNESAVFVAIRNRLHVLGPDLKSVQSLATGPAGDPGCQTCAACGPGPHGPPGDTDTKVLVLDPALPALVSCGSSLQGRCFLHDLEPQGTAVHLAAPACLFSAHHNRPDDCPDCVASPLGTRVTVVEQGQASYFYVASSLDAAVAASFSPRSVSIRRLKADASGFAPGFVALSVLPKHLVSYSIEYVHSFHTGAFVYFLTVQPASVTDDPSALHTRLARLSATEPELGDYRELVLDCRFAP
Macrophage-stimulating protein receptor (Homo sapiens), sequence (Q04912 310-1400 limits assumed): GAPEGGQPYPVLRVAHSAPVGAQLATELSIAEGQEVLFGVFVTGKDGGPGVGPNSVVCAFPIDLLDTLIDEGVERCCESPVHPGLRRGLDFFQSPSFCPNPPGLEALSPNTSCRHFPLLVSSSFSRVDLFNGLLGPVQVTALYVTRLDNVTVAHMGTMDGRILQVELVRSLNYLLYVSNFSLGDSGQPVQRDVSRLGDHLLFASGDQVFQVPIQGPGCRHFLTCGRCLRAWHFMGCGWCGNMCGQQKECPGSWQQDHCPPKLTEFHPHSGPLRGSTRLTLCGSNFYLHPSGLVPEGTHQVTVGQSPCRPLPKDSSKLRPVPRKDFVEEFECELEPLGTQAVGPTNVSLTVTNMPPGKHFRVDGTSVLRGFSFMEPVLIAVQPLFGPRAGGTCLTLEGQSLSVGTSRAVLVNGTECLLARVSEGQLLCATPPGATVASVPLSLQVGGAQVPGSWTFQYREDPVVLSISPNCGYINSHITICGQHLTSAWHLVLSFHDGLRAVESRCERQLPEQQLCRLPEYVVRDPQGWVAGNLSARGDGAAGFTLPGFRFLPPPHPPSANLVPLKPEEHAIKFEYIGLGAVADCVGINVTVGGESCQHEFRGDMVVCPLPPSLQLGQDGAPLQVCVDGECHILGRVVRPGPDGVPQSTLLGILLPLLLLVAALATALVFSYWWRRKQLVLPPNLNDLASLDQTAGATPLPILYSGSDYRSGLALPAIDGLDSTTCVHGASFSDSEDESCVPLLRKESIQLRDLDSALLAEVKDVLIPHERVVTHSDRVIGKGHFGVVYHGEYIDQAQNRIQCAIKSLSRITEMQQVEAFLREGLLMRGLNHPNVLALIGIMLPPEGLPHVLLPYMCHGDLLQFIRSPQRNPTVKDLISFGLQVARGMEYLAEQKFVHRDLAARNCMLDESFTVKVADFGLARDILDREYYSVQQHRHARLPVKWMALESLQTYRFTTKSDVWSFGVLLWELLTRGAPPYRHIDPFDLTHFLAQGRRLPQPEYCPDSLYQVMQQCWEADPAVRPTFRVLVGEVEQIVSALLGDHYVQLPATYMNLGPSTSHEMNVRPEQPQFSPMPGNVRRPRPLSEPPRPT
Assay [12] concerns the target Serine/threonine-protein kinase PAK 6 (Homo sapiens) (UniProt Q9NQU5). Kind of assay: Inhibition of PAK6 (unknown origin) assessed as remaining activity at 1 uM by Kinome scan method relative to control.
Assay [13] deals with Cyclin-dependent kinase 18 (Homo sapiens) (UniProt Q07002). Kind of assay: Inhibition of PCTK3 (unknown origin) assessed as remaining activity at 1 uM by Kinome scan method relative to control.
Assay [14] concerns the target Dual serine/threonine and tyrosine protein kinase (Homo sapiens) (UniProt Q6XUX3). The assay can be described thus: Inhibition of RIPK5 (unknown origin) assessed as remaining activity at 1 uM by Kinome scan method relative to control.
Assay [15] has as its target Uncharacterized serine/threonine-protein kinase SBK3 (Homo sapiens) (UniProt P0C264). Kind of assay: Inhibition of SgK110 (unknown origin) assessed as remaining activity at 1 uM by Kinome scan method relative to control.
Assay [16] addresses Tyrosine-protein kinase Srms (Homo sapiens) (UniProt Q9H3Y6). Kind of assay: Inhibition of SRMS (unknown origin) assessed as remaining activity at 1 uM by Kinome scan method relative to control.
In assay [17] the target is TRAF2 and NCK-interacting protein kinase (Homo sapiens) (UniProt Q9UKE5). The assay can be described thus: Inhibition of TNIK (unknown origin) assessed as remaining activity at 1 uM by Kinome scan method relative to control.
TRAF2 and NCK-interacting protein kinase (Homo sapiens), sequence (Q9UKE5 whole entry, looked up): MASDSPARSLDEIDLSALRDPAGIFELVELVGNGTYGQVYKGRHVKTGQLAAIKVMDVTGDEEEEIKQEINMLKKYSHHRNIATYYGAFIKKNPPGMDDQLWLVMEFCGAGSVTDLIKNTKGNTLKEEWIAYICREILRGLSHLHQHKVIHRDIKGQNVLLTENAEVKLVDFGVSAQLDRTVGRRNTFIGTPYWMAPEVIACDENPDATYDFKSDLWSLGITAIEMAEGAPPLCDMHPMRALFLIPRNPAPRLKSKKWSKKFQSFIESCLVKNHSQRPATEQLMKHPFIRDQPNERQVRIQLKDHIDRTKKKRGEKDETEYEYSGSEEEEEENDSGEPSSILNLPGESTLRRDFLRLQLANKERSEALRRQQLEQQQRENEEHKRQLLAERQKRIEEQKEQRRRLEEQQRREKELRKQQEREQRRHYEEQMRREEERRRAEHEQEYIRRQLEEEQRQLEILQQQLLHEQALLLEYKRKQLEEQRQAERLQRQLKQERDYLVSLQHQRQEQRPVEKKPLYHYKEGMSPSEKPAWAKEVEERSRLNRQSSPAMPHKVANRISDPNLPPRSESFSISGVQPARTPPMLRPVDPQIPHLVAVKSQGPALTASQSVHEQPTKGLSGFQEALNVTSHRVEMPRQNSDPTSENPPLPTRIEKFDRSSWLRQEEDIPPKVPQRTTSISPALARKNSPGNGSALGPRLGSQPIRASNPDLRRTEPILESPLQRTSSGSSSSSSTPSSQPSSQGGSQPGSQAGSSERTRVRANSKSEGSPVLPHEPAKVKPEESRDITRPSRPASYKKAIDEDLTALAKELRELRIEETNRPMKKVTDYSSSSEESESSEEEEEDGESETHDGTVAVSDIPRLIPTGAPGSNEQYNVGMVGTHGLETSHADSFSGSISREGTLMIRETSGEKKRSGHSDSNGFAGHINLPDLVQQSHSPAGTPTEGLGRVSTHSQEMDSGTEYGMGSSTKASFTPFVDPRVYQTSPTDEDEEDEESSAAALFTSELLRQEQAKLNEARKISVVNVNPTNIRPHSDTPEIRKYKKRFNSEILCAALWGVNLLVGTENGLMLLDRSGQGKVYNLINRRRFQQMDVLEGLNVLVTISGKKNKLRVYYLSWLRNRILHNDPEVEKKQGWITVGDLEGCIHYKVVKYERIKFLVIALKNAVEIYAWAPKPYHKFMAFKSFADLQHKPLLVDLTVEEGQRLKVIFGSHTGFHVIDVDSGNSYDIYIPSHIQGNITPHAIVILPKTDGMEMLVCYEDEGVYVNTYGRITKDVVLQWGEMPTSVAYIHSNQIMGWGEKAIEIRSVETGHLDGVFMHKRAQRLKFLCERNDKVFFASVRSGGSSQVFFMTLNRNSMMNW
Assay [18] concerns the target Serine/threonine-protein kinase WNK2 (Homo sapiens) (UniProt Q9Y3S1). The assay can be described thus: Inhibition of WNK2 (unknown origin) assessed as remaining activity at 1 uM by Kinome scan method relative to control.
The target in assay [19] is Tyrosine-protein kinase Yes (Homo sapiens) (UniProt P07947). Kind of assay: Inhibition of YES (unknown origin) assessed as remaining activity at 1 uM by Kinome scan method relative to control.
The target of assay [20] is Receptor-interacting serine/threonine-protein kinase 4 (Homo sapiens, UniProt P57078). The assay can be described thus: Binding affinity to RIPK4 (unknown origin) assessed as dissociation constant.
For assay [21], the target named is T1, Serine/threonine-protein kinase 3. Kind of assay: Inhibition of MST2 (unknown origin) in presence of ATP by enzymatic assay.
In assay [22] the test system is HepG2. Kind of assay: Induction of apoptosis in human HepG2 cells overexpressing MST2 assessed as necrosis cells at 3 uM by annexinV staining (Rvb =0.24 %). Type of assay: functional.
Assay [23] has as its system HepG2. Kind of assay: Inhibition of Flag-tagged MST1 Y101F mutant (unknown origin) in human HepG2 cells assessed as MOB1 phosphorylation level at 3 uM by immunoblot analysis. Type of assay: cell-based.
Another assay has as its system Mus musculus. The assay can be described thus: In vivo inhibition of MST1/2 in mouse assessed as MOB1 phosphorylation level at 1 mg/kg, ip administration and measured after between 1.5 to 6 hrs by immunoblot analysis. It is filed as functional, organism-based. The conditions noted are these: time 1.5-6 hrs. A digest of the protocol: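 Wild-type mice received 1 mg/kg intraperitoneally, with vehicle of 0.1% citric acid aqueous solution containing 20% Kolliphor HS 15. Livers were harvested over 0–12 h and lysates immunoblotted for p-MOB1 and p-YAP, normalized to control. Means ± SD, n = 3.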

Receptor tyrosine-protein kinase erbB-2 (Homo sapiens), sequence (P04626 whole entry): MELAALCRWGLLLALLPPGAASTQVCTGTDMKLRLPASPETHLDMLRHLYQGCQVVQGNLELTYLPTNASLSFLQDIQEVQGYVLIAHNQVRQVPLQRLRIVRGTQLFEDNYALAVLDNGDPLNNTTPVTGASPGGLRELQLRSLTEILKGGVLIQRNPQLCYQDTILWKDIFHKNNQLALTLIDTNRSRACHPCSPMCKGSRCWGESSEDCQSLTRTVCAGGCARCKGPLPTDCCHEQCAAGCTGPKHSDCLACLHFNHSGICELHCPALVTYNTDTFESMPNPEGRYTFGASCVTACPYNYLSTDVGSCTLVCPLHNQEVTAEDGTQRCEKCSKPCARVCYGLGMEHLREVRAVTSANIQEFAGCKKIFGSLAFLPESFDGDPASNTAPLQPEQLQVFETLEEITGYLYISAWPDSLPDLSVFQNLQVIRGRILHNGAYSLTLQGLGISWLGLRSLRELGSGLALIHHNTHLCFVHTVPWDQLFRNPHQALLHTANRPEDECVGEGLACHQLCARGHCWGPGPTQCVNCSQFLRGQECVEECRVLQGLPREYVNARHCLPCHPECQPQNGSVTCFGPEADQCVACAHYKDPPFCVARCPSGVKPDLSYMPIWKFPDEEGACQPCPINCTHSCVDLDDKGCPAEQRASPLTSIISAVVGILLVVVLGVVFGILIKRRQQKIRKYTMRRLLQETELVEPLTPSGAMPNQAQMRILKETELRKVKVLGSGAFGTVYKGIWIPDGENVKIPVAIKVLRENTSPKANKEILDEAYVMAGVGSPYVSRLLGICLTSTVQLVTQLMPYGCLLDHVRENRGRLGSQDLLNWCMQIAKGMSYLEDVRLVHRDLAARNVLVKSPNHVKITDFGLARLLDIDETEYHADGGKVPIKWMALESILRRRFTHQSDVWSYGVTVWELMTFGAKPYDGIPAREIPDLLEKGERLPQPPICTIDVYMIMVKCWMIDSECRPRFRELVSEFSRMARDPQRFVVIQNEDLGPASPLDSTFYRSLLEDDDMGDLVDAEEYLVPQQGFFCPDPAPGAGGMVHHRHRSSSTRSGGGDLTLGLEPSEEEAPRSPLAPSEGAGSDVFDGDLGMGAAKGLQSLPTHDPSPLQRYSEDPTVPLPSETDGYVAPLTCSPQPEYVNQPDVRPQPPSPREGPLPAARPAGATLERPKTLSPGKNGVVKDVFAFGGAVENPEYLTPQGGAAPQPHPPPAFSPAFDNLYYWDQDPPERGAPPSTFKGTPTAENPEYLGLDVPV
Uncharacterized serine/threonine-protein kinase SBK3 (Homo sapiens), sequence (P0C264 whole entry): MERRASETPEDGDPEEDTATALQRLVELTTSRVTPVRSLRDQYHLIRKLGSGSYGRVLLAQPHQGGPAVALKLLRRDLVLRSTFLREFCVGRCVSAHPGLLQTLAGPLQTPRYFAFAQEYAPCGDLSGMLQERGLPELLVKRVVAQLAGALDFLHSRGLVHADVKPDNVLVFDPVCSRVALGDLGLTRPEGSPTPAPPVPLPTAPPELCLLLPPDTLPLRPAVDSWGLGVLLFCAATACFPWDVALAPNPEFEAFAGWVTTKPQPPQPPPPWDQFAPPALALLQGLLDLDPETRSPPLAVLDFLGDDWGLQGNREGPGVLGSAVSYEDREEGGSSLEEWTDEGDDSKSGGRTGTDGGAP
Casein kinase I isoform delta (Homo sapiens), sequence (P48730 whole entry, looked up, canonical isoform): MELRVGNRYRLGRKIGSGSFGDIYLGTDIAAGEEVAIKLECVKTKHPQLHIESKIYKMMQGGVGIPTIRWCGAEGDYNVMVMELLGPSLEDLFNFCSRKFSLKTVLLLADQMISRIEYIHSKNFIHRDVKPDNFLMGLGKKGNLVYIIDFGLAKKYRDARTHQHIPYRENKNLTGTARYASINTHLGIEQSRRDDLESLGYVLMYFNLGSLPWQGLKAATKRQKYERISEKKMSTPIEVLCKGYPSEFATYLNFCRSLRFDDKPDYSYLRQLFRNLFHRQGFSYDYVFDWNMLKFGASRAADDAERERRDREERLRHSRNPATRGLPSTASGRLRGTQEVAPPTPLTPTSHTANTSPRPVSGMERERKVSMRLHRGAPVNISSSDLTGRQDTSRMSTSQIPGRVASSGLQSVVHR

As to `CN1C(=O)c2sccc2N(C)c2nc(Nc3ccc(S(N)(=O)=O)cc3)ncc21`, the figures for the IC50 in assay [1] and in [21] were 280 nM and 18.2 nM, respectively. Moreover, the Activity in [2] is 92%; in assay [3], 90%; in assay [4], 100%; in [5] it was 100%; in assay [6], 100%; in [7], 56%. The Activity in assay [8] was 81%; in [9], 76%; in assay [10], 100%; in assay [11], 96%; in assay [12] it was 100%; in assay [13] it was 100%. In addition, the Activity was 45% in assay [14]; 100% in assay [15]; 100% in assay [16]; 71% in assay [17]; 78% in assay [18]; 100% in [19]. In the assay on HepG2 [22], the Activity came out at 0.27%. Also, the equilibrium dissociation constant (Kd) in [20] came to 140 nM. The inhibition result in the assay with HepG2 [23] and with Mus musculus was “Active” in each case.
